# Assay results from different studies.
# Compare with care: the assays were run in different laboratories.
# Target: Serine/threonine-protein kinase Sgk3 (SGK3, Homo sapiens, UniProt Q96BR1)
# Residues used in one study (Q96BR1 1-496): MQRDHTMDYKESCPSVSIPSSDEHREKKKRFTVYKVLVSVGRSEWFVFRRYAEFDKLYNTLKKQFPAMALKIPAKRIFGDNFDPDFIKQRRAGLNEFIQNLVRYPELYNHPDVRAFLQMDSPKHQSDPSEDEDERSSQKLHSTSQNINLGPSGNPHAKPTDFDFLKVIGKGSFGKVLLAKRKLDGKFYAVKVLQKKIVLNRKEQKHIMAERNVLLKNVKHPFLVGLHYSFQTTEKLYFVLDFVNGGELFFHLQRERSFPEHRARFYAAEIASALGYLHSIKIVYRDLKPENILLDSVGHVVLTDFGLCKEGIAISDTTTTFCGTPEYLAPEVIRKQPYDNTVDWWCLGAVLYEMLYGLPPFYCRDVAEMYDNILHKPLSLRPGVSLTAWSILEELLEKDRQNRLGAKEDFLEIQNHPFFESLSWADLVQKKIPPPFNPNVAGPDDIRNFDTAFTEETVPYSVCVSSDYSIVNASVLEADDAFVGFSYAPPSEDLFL
SMILES,effect on,technique,tested at,remaining binding
O=C(c1ccc(Nc2nccc(-c3cc4ccccc4s3)n2)cc1)N1CCC(N2CCCC2)CC1,binding,competition with immobilised ligand,1 µM,19%
C[C@@]1(Cc2ccc(C#N)cc2)C(=O)N(c2cc(Cl)cc(Cl)c2)c2ncc(C(=O)NC3(c4nc(C5CCC5)no4)CC3)n21,cell-free assay,competition with immobilised ligand,1 µM,100%
O=C(NCCCN1CCOCC1)c1ccc(Nc2ncc(Cl)c(-c3ccc(Cl)s3)n2)cc1,binding,competition with immobilised ligand,1 µM,45%
C[C@@H](c1ccc(-n2cnc3c(N)ncnc32)cc1)N1CCc2nn(C)c(Cc3ccccc3)c2C1=O,binding,competition with immobilised ligand,0.1 µM,93%
FC(F)(F)Oc1cccc(-c2cnc3ccc(-c4ccncc4)nn23)c1,binding,competition with immobilised ligand,5 µM,70%
O=C(NCC1CCOCC1)c1n[nH]cc1NC(=O)c1c(F)cccc1F,binding,competition with immobilised ligand,1 µM,78%
COc1cccc(CNC(=O)c2nc3scc(COCc4ccc(C(=O)O)cc4)c3c(=O)[nH]2)c1,cell-free assay,competition with immobilised ligand,1 µM,69.2%
CCN1CCN(Cc2ccc(C(=O)Nc3ccc(C)c(Oc4ccc5c(c4)CC(=O)N5)c3)cc2C(F)(F)F)CC1,binding,competition with immobilised ligand,1 µM,100%
C[C@@H]1CCN(c2nccc(-c3cnn4ncccc34)n2)C1,binding,,1 µM,87%
O=C(NCCCN1CCOCC1)c1ccc(Nc2nccc(-c3cc4ccccc4s3)n2)cc1,binding,competition with immobilised ligand,1 µM,29%
Cc1cnn2ncc(-c3ccnc(N(C)C)n3)c2c1,binding,,1 µM,100%
COCCOc1nc(-c2ccc(Cl)nc2)nc2c1CN(C(=O)c1ncn3ccccc13)CC2,cell-free assay,competition with immobilised ligand,0.1 µM,100%
COc1ncc2cc3ccccc3nc2c1C#N,cell-free assay,competition with immobilised ligand,5 µM,100%
CN(CCCC(F)(F)F)c1nccc(-c2cnn3ncccc23)n1,binding,,1 µM,97%
Cn1cc(Cl)c2c(Oc3c(F)cc(Nc4cc(Cl)nc(N)n4)cc3F)ccnc21,cell-free assay,competition with immobilised ligand,0.1 µM,90%
N[C@H]1CCN(c2nccc(-c3cnn4ncccc34)n2)C1,binding,,1 µM,100%
O=C(NCc1ncc(C(F)(F)F)cc1Cl)c1ccc2c(c1)C1(CCS(=O)(=O)CC1)[C@H](C1CC1)N2S(=O)(=O)c1ccc(F)cc1,cell-free assay,competition with immobilised ligand,1 µM,99%
c1cnn2ncc(-c3ccnc(N4CCC45COC5)n3)c2c1,binding,,1 µM,71%
C[C@H](c1cccc(C#N)c1)n1cc(Cl)cc(C(N)=O)c1=N,cell-free assay,competition with immobilised ligand,1 µM,80%
CN(C)c1nccc(-c2cnn3ncccc23)n1,binding,,1 µM,100%
CNC(=O)[C@@H]1CC[C@@H](n2c(-c3ccc4cnccc4c3)nc3ccc(C(=O)NCc4cccc(C(N)=O)c4)cc32)C1,binding,competition with immobilised ligand,1 µM,82%
